Here are results for 12 compounds from PMC3594550 (Bioorganic & medicinal chemistry, 2012).

One data set concerns the target Grb2 SH3C domain (Homo sapiens, UniProt P62993). In words: Surface plasmon resonance. The class given is binding. As to conditions: for SPR classification (binder / non-binder) / SPR observed binding behavior (stoichiometry): 50 and 100 µM compound; for SPR classification (binder / non-binder): cut-off 5 RU at 100 µM (KD ≤ 1 mM); for SPR observed binding behavior (stoichiometry): maximum theoretical response 56 RU for 1:1 binding; for SPR binding behavior above concentrations of 200 µM: compound > 200 µM. The essentials:
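Untagged human Grb2 SH3C amine-coupled (EDC/NHS; 100 µM, pH 4.0 acetate) to a CM5 chip at 1500 RU. Compound in HBS-N (10 mM Hepes pH 7.4, 150 mM NaCl) with 5.0% DMSO and 0.01% Tween 20, injected 120 s at 40 µL/min, 25 °C. Double referenced against protein-free cell and buffer blank. DMSO-only and Gab2b peptide (24 µM) controls were run.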
(In general: In SPR one partner is held on a chip, and binding of the other changes the refractive index at the surface.)

Data set [1] in a line: Solubility / precipitation observed while handling in the competition assay. The class given is physicochemical.
Data set [2] deals with Grb2 SH3C (Homo sapiens, UniProt P62993). In words: Isothermal titration calorimetry. Type of data set: binding. As to conditions: 1 mM compound titrated into 20 µM Grb2 SH3C, 25 °C. Put shortly:
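Purified Grb2 SH3C (20 µM) in 50 mM Hepes pH 7.5, 50 mM NaCl, 0.5% DMSO, clarified and degassed, 25 °C. Compound (1 mM, same buffer) injected once at 4 µL, then 18 × 15 µL. Heat peaks integrated per mole of compound and plotted against compound:protein molar ratio.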

The target of data set [3] is Grb2 SH3C – Gab2b peptide interaction (Homo sapiens, UniProt P62993). The data set can be described thus: Biochemical competition assay. The class given is binding. As to conditions: for Hill slope of inhibition curve: concentration-response; for competition assay result in words: compound 5 mM. The essentials: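 Then 30 min with streptavidin-sepharose beads carrying biotinylated Gab2b peptide; washed with PBS-T. Bound protein read by SDS-PAGE, Coomassie and densitometry, normalised to no-inhibitor control (100%). Sigmoidal inhibition fit by nonlinear regression.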
Grb2 SH3C – Gab2b peptide interaction, sequence (P62993 156-215 limits assumed): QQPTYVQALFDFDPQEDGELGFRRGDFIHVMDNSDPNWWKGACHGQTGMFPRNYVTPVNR

In data set [4] the target is Grb2 SH3C. Conditions: read-out: Kd towards Grb2 SH3C; cited from earlier work.

Where no end group is shown, it is not given here.

Grb2 SH3C domain, sequence (P62993 156-215 limits assumed): as above
Grb2 SH3C (Homo sapiens, UniProt P62993), sequence (P62993 156-215 limits assumed): as above

Take `Cc1ccc(O)c(C2CC(=O)NC(N)=N2)c1` (centres unmarked) [compound 156]: on Grb2 SH3C domain, the SPR sensorgram quality result was “poor sensorgram shape” and the “SPR classification (binder / non-binder)” value is on record as “binders”.
For `CC1(C)N=C(N)N=C(N)N1c1cccc(OCc2cccc(N)c2)c1.Cl` [compound 1], the “SPR classification (binder / non-binder)” value on Grb2 SH3C domain is listed as “binders”.
Take `Cl.Cl.NC1CCC(NC2CCC(N)CC2)CC1` (centres unmarked) [compound 147]: at Grb2 SH3C domain, the SPR dissociation entry was “long dissociation time”, the “SPR response relative to the maximum theoretical response” value is on record as “over 10 times”, the “SPR classification (binder / non-binder)” value is recorded as “binders” and the “SPR observed binding behavior (stoichiometry)” value (from here on “SPR observed binding behavior”) is listed as “superstoichiometric”. This compound also had an SPR response level at Grb2 SH3C domain (maximum theoretical response 56 RU) of about 600 RU.
As for `CC(=O)c1ccc(/N=N/c2c(N)nc(N)nc2N)cc1` [compound 46], the aqueous solubility entry in data set [1] is given as “poor aqueous solubility”. In addition, the “SPR classification (binder / non-binder)” value at Grb2 SH3C domain is “binders”.
`CC1(C)N=C(N)N=C(N)N1c1cccc(CCCCc2cccc(N)c2)c1.Cl` [compound 3, 1-(3-(4-(3-Aminophenyl)butyl)phenyl)-6,6-dime thyl-1,6-dihydro-1,3,5-triazine-2,4-diamine•HCl]: the ITC response entry on Grb2 SH3C [2] was “no measurable response above background”. At Grb2 SH3C domain, the “SPR classification (binder / non-binder)” value is recorded as “binders” and the “SPR binding behavior above concentrations of 200 µM” value is listed as “superstoichiometric binding”. Besides, in data set [3], the “Hill slope of inhibition curve” value is −3.1.
As to `Cc1ccc(C(/C=C/c2ccccc2)=N/NC(=N)N)cc1.Cl` [compound 164], in data set [1] (competition assay buffer, compound 5 mM), the “precipitation during the assay” value is “precipitated during the assay”. Further, on Grb2 SH3C domain, the “SPR classification (binder / non-binder)” value is “binders” and the “SPR observed binding behavior” value is given as “superstoichiometric”. The “competition assay result in words” value in data set [3] is “nearly complete inhibition”.
In the case of `CC1(C)N=C(N)N=C(N)N1c1cccc(OCC#N)c1.Cl` [compound 41], at Grb2 SH3C domain, the “SPR classification (binder / non-binder)” value is reported as “binders” and the “SPR binding behavior above concentrations of 200 µM” value is “superstoichiometric binding”. Besides, the “inhibition in concentration-response experiment” value in data set [3] (dose range up to 20 mM, data not shown) is listed as “unquantifiably weak inhibition”.
Take `CC1(C)N=C(N)N=C(N)N1c1cccc(/C=C/C=C/c2cccc([N+](=O)[O-])c2)c1.Cl` [compound 5, 6,6-Dimethyl-1-(3-((1E,3E)-4-(3-nitrophenyl)buta-1,3-dien-1-yl)phenyl)-1,6-dihydro-1,3,5-triazine-2,4-diamine•HCl]: at Grb2 SH3C [2], the ITC response result is on record as “significant reaction heats”. Besides, on Grb2 SH3C domain, the “SPR classification (binder / non-binder)” value is given as “binders”, the “SPR observed binding behavior” value is given as “superstoichiometric” and the “SPR binding behavior above concentrations of 200 µM” value was “superstoichiometric binding”. Besides, the “Hill slope of inhibition curve” value in data set [3] is −5.0. Further, the “fold increase in affinity relative to compound 3” value in data set [3] (ratio of apparent IC50 values) is on record as 18 fold.
As for `CC1(C)N=C(N)N=C(N)N1c1cccc(OCCOc2cccc(N)c2)c1.Cl` [compound 9], on Grb2 SH3C domain, the “SPR classification (binder / non-binder)” value was “binders” and the “SPR observed binding behavior” value is recorded as “superstoichiometric”. Also, the “competition assay result in words” value in data set [3] is given as “no activity”.
For the compound `CC1(C)N=C(N)N=C(N)N1c1cc(C(F)(F)F)cc(C(F)(F)F)c1.Cl` [compound 11], the “SPR classification (binder / non-binder)” value on Grb2 SH3C domain is given as “no activity”. In data set [3], the “competition assay result in words” value was “no activity”.
One may read the Kd as the free concentration of one partner at which half of the binding sites on the other are occupied at equilibrium, for simple one-to-one binding. As to “15-mer Gab2 peptide: positive control Gab2b peptide; sequence: IQPPPVNRNLKPDRK-amide (IQPPPVNRNLKPDRK-NH2)”, the Kd at Grb2 SH3C [4] is 3.2 µM.
Regarding `Br.CC1(C)N=C(N)N=C(N)N1c1cccc(CO)c1` [compound 47], on Grb2 SH3C domain, the “SPR classification (binder / non-binder)” value was “no activity”. Further, the “competition assay result in words” value in data set [3] was “no activity”.
